Bioassay records deposited in PubChem by several laboratories.
NSD2 HMT inh: NSD2 (human) methyltransferase inhibition | O96028 | NSD2 peptide methylation, AlphaScreen, 120 min | inhibition, % at 12.5 µM | 310,000 compounds, 0.54% hits | AID 743445; in the data active means inhibition above about 50%
MBD2 DNA inh: MBD2-methylated oligo binding inhibition | AID 686964 | inhibition, % at 4.4 µM | TR-FRET, MBD2 binding to methylated oligonucleotide | 370,000 compounds, 0.31% hits; in the data active means inhibition above about 13%
TDP2 inh: blocks human TDP2 phosphodiesterase activity | O95551 | recombinant TDP2, T5PNP hydrolysis, p-nitrophenol absorbance 415 nm | inhibition, % at 12.8 µM | 370,000 compounds, 0.34% hits;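 active means inhibition above the mean of all tested compounds plus 3 SD, set per campaign, cut at about 25% in these data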
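System – recombinant human TDP2 · Quantity – TDP2 enzyme at 120 nM final · Doses – single concentration, 12.8 µM nominal, with 1% DMSO · Incubation – 2 h at 37 °C · Measured by – epi absorbance of p-nitrophenol freed from T5PNP by hydrolysis · Read-out – % inhibition relative to enzyme-containing and enzyme-free wells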
CASP6 VEID inh: blocks human caspase-6 cleavage activity; AID 686996; P55212; purified caspase-6, Z-VEID-R110 cleavage fluorescence; inhibition, % at 12.5 µM; 350,000 compounds, 0.53% hits;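 active means mean inhibition across replicates at least about 35%, with every replicate also reaching that limit, limit read from the data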
Target sequence (P55212 24-179 limits assumed): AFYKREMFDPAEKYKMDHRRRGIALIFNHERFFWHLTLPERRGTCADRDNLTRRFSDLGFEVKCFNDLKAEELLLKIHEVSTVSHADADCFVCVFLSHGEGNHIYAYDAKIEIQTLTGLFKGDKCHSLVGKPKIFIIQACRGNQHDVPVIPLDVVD
Target sequence (P55212 194-293 limits assumed): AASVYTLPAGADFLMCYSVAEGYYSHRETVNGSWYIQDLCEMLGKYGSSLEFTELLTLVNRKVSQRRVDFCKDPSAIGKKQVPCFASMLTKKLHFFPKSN
LEDGF integ inh: blocks HIV-1 LEDGF/p75-dependent DNA integration. inhibition, % at 3.7 µM. TR-FRET IN-LEDGF/p75 DNA integration, Eu/Cy5. 370,000 compounds, 0.64% hits;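 active means inhibition above the screen-wide mean plus 3 SD, cut at about 13% in these data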;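 further: signal is the Cy5 over europium emission ratio at 671 and 618 nm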
UHRF1 binding: blocks human UHRF1 binding to methylated DNA. Q96T88. UHRF1 binding to methylated oligo, TR-FRET. inhibition, % at 4.4 µM. 370,000 compounds, 0.75% hits; in the data active means inhibition above about 21%;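 further: UHRF1 SRA domain binding a hemimethylated CpG hairpin DNA probe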
IN multimer act: HIV-1 integrase multimerization activation, counter-screen; activation, % at 7.7 µM; 2,000 compounds, 17% hits; shares compounds with LEDGF integ inh; TR-FRET HIV-1 integrase multimerization, biochemical; AID 1053131; in the data active means activation above about 8.9%
TR-FRET interf: counter-screen for LEDGF/p75 integration inhibitors: TR-FRET optical interference. inhibition, % at 7.7 µM. 2,000 tested, under 10 active. AID 1053135. shares compounds with LEDGF integ inh. TR-FRET optical interference counterscreen, HIV-1 IN multimerization;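 active means inhibition above the mean over all tested compounds plus 3 SD, which no compound reached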
LEDGF integ conf: LEDGF/p75-dependent HIV-1 integration inhibition, confirmation | TR-FRET LEDGF/p75-dependent HIV-1 integration, biochemical | inhibition, % at 3.7 µM | 2,000 compounds, 36% hits | shares compounds with LEDGF integ inh; in the data active means inhibition above about 14%
A number is an active result; 0 = inactive; - = not tested or not shown. Most compounds without a hit are left out; they make up all but 1.9% or so of the library.

SMILES	NSD2 HMT inh	MBD2 DNA inh	TDP2 inh	CASP6 VEID inh	LEDGF integ inh	UHRF1 binding	IN multimer act	TR-FRET interf	LEDGF integ conf
COc1ccc(CN(C)C[C@H]2Oc3ccc(NC(=O)Cc4ccccc4)cc3CC(=O)N([C@@H](C)CO)C[C@H]2C)cc1	-	-	-	0	-	-	-	-	-
C[C@@H]1CCCCO[C@H](CN(C)C(=O)CCC(F)(F)F)[C@@H](C)CN([C@@H](C)CO)C(=O)c2cc(NS(=O)(=O)c3cn(C)cn3)ccc2O1	-	-	-	0	-	-	-	-	-
O=C(C(=Cc1ccccc1)CN1CCCCC1)c1ccccc1	0	0	0	0	19.5	0	0	0	0
Cc1[nH]c2ccc(C(=O)O)cc2c1C	0	0	0	-	0	0	-	-	-
C[C@@H]1CN([C@@H](C)CO)C(=O)c2cc(C#Cc3ccccc3F)cnc2O[C@@H]1CN(C)C(=O)C1CCCCC1	-	-	-	0	-	-	-	-	-
CC(=C1N=C(c2ccccc2)OC1=O)c1cccs1	0	0	0	0	19	0	0	0	0
O=c1[nH]n2c(=O)c3c([nH]c2c1N=Nc1cccc(Cl)c1)CCC3	0	0	0	-	0	0	-	-	-
COc1ccc2c3c(n(C)c2c1)[C@H](CO)N(C)CC31CN(CC2CC2)C1	-	-	-	0	-	-	-	-	-
O=C1c2cc(O)c(O)cc2S(=O)(=O)C1c1ccccc1 (configuration not stated)	-	0	0	-	22.6	27.4	0	0	0
O=C1CC(SC(=S)C2CCCC2=O)C(=O)N1 (configuration not stated)	0	17.3	0	49.2	23.7	53.6	0	0	21.9
O=C(NC(Cc1ccccc1)C(=O)O)/C(=C\c1ccco1)NC(=O)c1ccccc1Br (configuration not stated)	0	0	0	-	16.5	0	0	0	0
COc1ccc(-c2csc(NC(=O)c3cccs3)c2C(=O)O)cc1OC	0	0	0	0	17.9	0	0	0	0
COCC#Cc1cnc2c(c1)C(=O)N([C@H](C)CO)C[C@H](C)[C@H](CN(C)S(=O)(=O)c1ccccc1)O2	-	-	-	0	-	-	-	-	-
N#C[C@@H]1[C@@H](c2ccc(-c3cncnc3)cc2)[C@H](CO)N1C(=O)Cc1ccccc1	-	-	-	0	-	-	-	-	-
Cc1ccc(NC(=O)c2ccc(CSc3ccccn3)cc2)c(O)c1	0	0	0	0	82	0	0	0	0
N#Cc1c(N)n(CCOC(=O)c2cccc(Br)c2)c2nc3ccccc3nc12	0	0	0	-	0	0	-	-	-
NC(=O)CSc1nc2ccccc2c(=O)n1Cc1ccccc1	0	0	0	0	0	0	-	-	-
O=C(C[C@H]1CC[C@H]2[C@@H](COC[C@@H](O)CN2Cc2nccs2)O1)NCc1ccc(Oc2ccccc2)cc1	-	-	-	0	-	-	-	-	-
COc1ccc(-c2ccc(C(=O)Nc3cccc(NS(C)(=O)=O)c3)c3occc23)c(C)c1	0	0	0	0	16.4	0	0	0	0
O=C(Cn1cnc2c(nnn2-c2ccccc2)c1=O)NCc1ccc(F)cc1	-	0	0	0	15.2	32.5	0	0	0
Cc1ccc(NC(=O)NNS(=O)(=O)c2ccc(Br)cc2)cc1	0	0	0	-	0	0	-	-	-
Cc1nc(NCCCn2ccnc2)c2ccccc2n1	0	0	0	-	71.2	0	0	0	0
COC(=O)C(C)N(C(=O)c1cccc2ccccc12)c1c(C)cccc1C (configuration not stated)	0	0	0	-	78	0	0	0	0
N#Cc1c(NC(=O)COC(=O)C2CC3C=CC2C3)oc(-c2ccccc2)c1-c1ccccc1 (configuration not stated)	0	0	0	-	17.6	0	0	0	0
C/C=C/c1ccc([C@H]2[C@@H](CO)N(C(=O)COC)[C@H]2CNC(=O)C2CC2)cc1	-	-	-	0	-	-	-	-	-
N#CCCn1cc(C(=O)N2CCCCC2)c(-c2ccc([N+](=O)[O-])cc2)n1	0	0	0	0	0	0	-	-	-
